Test results published in ChEMBL document CHEMBL1268917, “Synthesis and biological evaluation of radio-iodinated benzimidazoles as SPECT imaging agents for NR2B subtype of NMDA receptor” (Bioorg Med Chem, 2010).

Experiments:
[1] = test system: Intestine; experiment: Biodistribution in ddY mouse intestine assessed per gram of tissue at 14.8 kBq, iv after 360 mins; assay type: ADME, organism-based; details: in vivo, 6 h
In short: (§1)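 Killed at set times after injection; organs and blood removed, weighed, gamma counted. Data as % injected dose per gram tissue, mean SD, n = 5–6.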

[2] = test system: Kidney; experiment: Biodistribution in ddY mouse kidney assessed per gram of tissue at 148 kBq, iv after 180 mins in presence of 200 mg/kg, iv of probenecid administered 30 mins before compound challenge (reference value: 6.29 +/- 1.47 %); details: in vivo, 3 h
[3] = test system: Spleen; experiment: Biodistribution in ddY mouse spleen assessed per gram of tissue at 14.8 kBq, iv after 360 mins; assay type: ADME, organism-based; details: in vivo, 6 h
In short: (§2)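 Radioiodinated tracer (14.8 kBq) injected via tail vein into male ddY mice (6 weeks, 30–35 g). Organs removed at set times after injection, weighed and gamma-counted; uptake expressed as % injected dose per gram tissue, mean ± SD, n = 5–6.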

[4] = test system: Heart; experiment: Biodistribution in ddY mouse heart assessed per gram of tissue at 14.8 kBq, iv after 30 mins; assay type: ADME, organism-based; details: in vivo, 0.5 h; in short: as §1
[5] = test system: Blood; experiment: Biodistribution in ddY mouse blood assessed per gram of tissue at 14.8 kBq, iv after 0.5 mins; assay type: ADME, organism-based; details: in vivo; in short: as §1
[6] = test system: Pancreas; experiment: Biodistribution in ddY mouse pancreas assessed per gram of tissue at 14.8 kBq, iv after 360 mins; assay type: ADME, organism-based; details: in vivo, 6 h; in short: as §2
[7] = test system: Lung; experiment: Biodistribution in ddY mouse lung assessed per gram of tissue at 14.8 kBq, iv after 30 mins; assay type: ADME, organism-based; details: in vivo, 0.5 h; in short: as §2
[8] = test system: Blood; experiment: Biodistribution in ddY mouse blood assessed per gram of tissue at 14.8 kBq, iv after 30 mins; assay type: ADME, organism-based; details: in vivo, 0.5 h; in short: as §1
[9] = test system: Blood; experiment: Biodistribution in ddY mouse blood assessed per gram of tissue at 14.8 kBq, iv after 5 mins; assay type: ADME, organism-based; details: in vivo; in short: as §1
[10] = test system: Brain; experiment: Biodistribution in ddY mouse brain assessed per gram of tissue at 14.8 kBq, iv after 180 mins; assay type: ADME, organism-based; details: in vivo, 3 h; in short: as §1
[11] = test system: Pancreas; experiment: Biodistribution in ddY mouse pancreas assessed per gram of tissue at 14.8 kBq, iv after 60 mins; assay type: ADME, organism-based; details: in vivo, 1 h; in short: as §2
[12] = test system: Blood; experiment: Biodistribution in ddY mouse blood assessed per gram of tissue at 14.8 kBq, iv after 60 mins; assay type: ADME, organism-based; details: in vivo, 1 h; in short: as §1
[13] = test system: Pancreas; experiment: Biodistribution in ddY mouse pancreas assessed per gram of tissue at 14.8 kBq, iv after 5 mins; assay type: ADME, organism-based; details: in vivo; in short: as §2
[14] = test system: Lung; experiment: Biodistribution in ddY mouse lung assessed per gram of tissue at 14.8 kBq, iv after 180 mins; assay type: ADME, organism-based; details: in vivo, 3 h; in short: as §2
[15] = test system: Stomach; experiment: Biodistribution in ddY mouse stomach assessed per gram of tissue at 14.8 kBq, iv after 0.5 mins; assay type: ADME, organism-based; details: in vivo; in short: as §2
[16] = test system: Kidney; experiment: Biodistribution in ddY mouse kidney assessed per gram of tissue at 14.8 kBq, iv after 5 mins; assay type: ADME, organism-based; details: in vivo; in short: as §1
[17] = test system: Spleen; experiment: Biodistribution in ddY mouse spleen assessed per gram of tissue at 14.8 kBq, iv after 180 mins; assay type: ADME, organism-based; details: in vivo, 3 h; in short: as §2
[18] = test system: Pancreas; experiment: Biodistribution in ddY mouse pancreas assessed per gram of tissue at 14.8 kBq, iv after 30 mins; assay type: ADME, organism-based; details: in vivo, 0.5 h; in short: as §2
[19] = test system: Blood; experiment: Biodistribution in ddY mouse blood assessed per gram of tissue at 14.8 kBq, iv after 180 mins; assay type: ADME, organism-based; details: in vivo, 3 h; in short: as §1
[20] = test system: Intestine; experiment: Biodistribution in ddY mouse intestine assessed per gram of tissue at 14.8 kBq, iv after 180 mins; assay type: ADME, organism-based; details: in vivo, 3 h; in short: as §1
[21] = test system: Brain; experiment: Biodistribution in ddY mouse brain assessed per gram of tissue at 148 kBq, iv after 180 mins in presence of 50 mg/kg, iv of cyclosporin A administered 30 mins before compound challenge (reference value: 0.50 +/- 0.04 %); assay type: ADME, organism-based; set-up: dose 50 mg/kg, route intravenous; details: in vivo, 3 h
[22] = test system: Kidney; experiment: Biodistribution in ddY mouse kidney assessed per gram of tissue at 14.8 kBq, iv after 180 mins; assay type: ADME, organism-based; details: in vivo, 3 h; in short: as §1
[23] = test system: Intestine; experiment: Biodistribution in ddY mouse intestine assessed per gram of tissue at 14.8 kBq, iv after 5 mins; assay type: ADME, organism-based; details: in vivo; in short: as §1
[24] = test system: Brain; experiment: Biodistribution in ddY mouse brain assessed per gram of tissue at 14.8 kBq, iv after 0.5 mins; assay type: ADME, organism-based; details: in vivo; in short: as §1
[25] = test system: Brain; experiment: Biodistribution in ddY mouse brain assessed per gram of tissue at 14.8 kBq, iv after 30 mins; assay type: ADME, organism-based; details: in vivo, 0.5 h; in short: as §1
[26] = test system: Brain; experiment: Biodistribution in ddY mouse brain assessed per gram of tissue at 14.8 kBq, iv after 360 mins; assay type: ADME, organism-based; details: in vivo, 6 h; in short: as §1
[27] = test system: Heart; experiment: Biodistribution in ddY mouse heart assessed per gram of tissue at 14.8 kBq, iv after 0.5 mins; assay type: ADME, organism-based; details: in vivo; in short: as §1
[28] = test system: Kidney; experiment: Biodistribution in ddY mouse kidney assessed per gram of tissue at 14.8 kBq, iv after 30 mins; assay type: ADME, organism-based; details: in vivo, 0.5 h; in short: as §1
[29] = test system: Intestine; experiment: Biodistribution in ddY mouse intestine assessed per gram of tissue at 14.8 kBq, iv after 30 mins; assay type: ADME, organism-based; details: in vivo, 0.5 h; in short: as §1
[30] = test system: Blood; experiment: Biodistribution in ddY mouse blood assessed per gram of tissue at 14.8 kBq, iv after 360 mins; assay type: ADME, organism-based; details: in vivo, 6 h; in short: as §1
[31] = test system: Liver; experiment: Biodistribution in ddY mouse liver assessed per gram of tissue at 14.8 kBq, iv after 5 mins; assay type: ADME, organism-based; details: in vivo; in short: as §1
[32] = test system: Stomach; experiment: Biodistribution in ddY mouse stomach assessed per gram of tissue at 14.8 kBq, iv after 360 mins; assay type: ADME, organism-based; details: in vivo, 6 h; in short: as §2
[33] = test system: Lung; experiment: Biodistribution in ddY mouse lung assessed per gram of tissue at 14.8 kBq, iv after 60 mins; assay type: ADME, organism-based; details: in vivo, 1 h; in short: as §2
[34] = test system: Pancreas; experiment: Biodistribution in ddY mouse pancreas assessed per gram of tissue at 14.8 kBq, iv after 0.5 mins; assay type: ADME, organism-based; details: in vivo; in short: as §2
[35] = test system: Brain; experiment: Biodistribution in ddY mouse brain assessed per gram of tissue at 14.8 kBq, iv after 5 mins; assay type: ADME, organism-based; details: in vivo; in short: as §1
[36] = test system: Spleen; experiment: Biodistribution in ddY mouse spleen assessed per gram of tissue at 14.8 kBq, iv after 60 mins; assay type: ADME, organism-based; details: in vivo, 1 h; in short: as §2
[37] = test system: Liver; experiment: Biodistribution in ddY mouse liver assessed per gram of tissue at 148 kBq, iv after 180 mins in presence of 50 mg/kg, iv of cyclosporin A administered 30 mins before compound challenge (reference value: 16.20 +/- 1.34 %); assay type: ADME, organism-based; set-up: dose 50 mg/kg, route intravenous; details: in vivo, 3 h
[38] = test system: Blood; experiment: Biodistribution in ddY mouse blood assessed per gram of tissue at 148 kBq, iv after 180 mins in presence of 50 mg/kg, iv of cyclosporin A administered 30 mins before compound challenge (reference value: 0.78 +/- 0.27 %); assay type: ADME, organism-based; set-up: dose 50 mg/kg, route intravenous; details: in vivo, 3 h
[39] = test system: Stomach; experiment: Biodistribution in ddY mouse stomach assessed per gram of tissue at 14.8 kBq, iv after 5 mins; assay type: ADME, organism-based; details: in vivo; in short: as §2
[40] = test system: Liver; experiment: Biodistribution in ddY mouse liver assessed per gram of tissue at 148 kBq, iv after 180 mins in presence of 200 mg/kg, iv of probenecid administered 30 mins before compound challenge (reference value: 19.13 +/- 2.09 %); details: in vivo, 3 h
[41] = test system: Pancreas; experiment: Biodistribution in ddY mouse pancreas assessed per gram of tissue at 14.8 kBq, iv after 180 mins; assay type: ADME, organism-based; details: in vivo, 3 h; in short: as §2
[42] = test system: Spleen; experiment: Biodistribution in ddY mouse spleen assessed per gram of tissue at 14.8 kBq, iv after 30 mins; assay type: ADME, organism-based; details: in vivo, 0.5 h; in short: as §2
[43] = test system: Stomach; experiment: Biodistribution in ddY mouse stomach assessed per gram of tissue at 14.8 kBq, iv after 30 mins; assay type: ADME, organism-based; details: in vivo, 0.5 h; in short: as §2
[44] = test system: Liver; experiment: Biodistribution in ddY mouse liver assessed per gram of tissue at 14.8 kBq, iv after 360 mins; assay type: ADME, organism-based; details: in vivo, 6 h; in short: as §1

For `Oc1ccc2nc(CN3CCC(Cc4ccc([125I])cc4)CC3)[nH]c2c1`, the Drug uptake [1] was 5.89 % ID/g, the Drug uptake [2] was 4.2 % ID/g and the Drug uptake [3] was 3.79 % ID/g. It also gave a Drug uptake [4] of 2.31 % ID/g, a Drug uptake [5] of 3.22 % ID/g and a Drug uptake [6] of 8.76 % ID/g. It also gave a Drug uptake [7] of 8.16 % ID/g, a Drug uptake [8] of 0.67 % ID/g and a Drug uptake [9] of 1.15 % ID/g. The Drug uptake [10] was 0.56 % ID/g, the Drug uptake [11] was 6.35 % ID/g and the Drug uptake [12] was 0.75 % ID/g. For the same compound, the Drug uptake [13] was 5.74 % ID/g, the Drug uptake [14] was 4.75 % ID/g and the Drug uptake [15] was 0.72 % ID/g. It also gave a Drug uptake [16] of 12.2 % ID/g, a Drug uptake [17] of 4.25 % ID/g and a Drug uptake [18] of 6.1 % ID/g. For the same compound, the Drug uptake [19] was 0.3 % ID/g, the Drug uptake [20] was 4.55 % ID/g and the Drug uptake [21] was 0.66 % ID/g. For the same compound, the Drug uptake [22] was 7.74 % ID/g, the Drug uptake [23] was 1.83 % ID/g and the Drug uptake [24] was 0.21 % ID/g. The Drug uptake [25] was 0.44 % ID/g, the Drug uptake [26] was 0.55 % ID/g and the Drug uptake [27] was 1.47 % ID/g. The Drug uptake [28] was 11.2 % ID/g, the Drug uptake [29] was 2.39 % ID/g and the Drug uptake [30] was 0.28 % ID/g. It also gave a Drug uptake [31] of 25.03 % ID/g, a Drug uptake [32] of 2.17 % ID/g and a Drug uptake [33] of 7.54 % ID/g. The Drug uptake [34] was 0.49 % ID/g, the Drug uptake [35] was 0.42 % ID/g and the Drug uptake [36] was 4.65 % ID/g. It also gave a Drug uptake [37] of 15.2 % ID/g, a Drug uptake [38] of 0.52 % ID/g and a Drug uptake [39] of 1.93 % ID/g. For the same compound, the Drug uptake [40] was 20 % ID/g, the Drug uptake [41] was 6.53 % ID/g and the Drug uptake [42] was 5.91 % ID/g. The Drug uptake [43] was 2.54 % ID/g and the Drug uptake [44] was 30.16 % ID/g.
